Laboratory results reported in ChEMBL document CHEMBL3632558, “Synthesis, antimycobacterial and antibacterial activity of l-[(1R,2S)-2-fluorocyclopropyl]naphthyridone derivatives containing an oxime-functionalized pyrrolidine moiety” (2015).
Values after ≈ are worked out from the molar mass of the structure shown.

Experiments:
Format in all cases: functional
[1] = system: Staphylococcus aureus; experiment: Antibacterial activity against methicillin-sensitive Staphylococcus aureus 14-1 after 18 to 24 hrs
How it was run: (§1)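 MIC by standard NCCLS reference procedure (M100-S11); lowest concentration of compound inhibiting visible bacterial growth after incubation at 35 °C for 18–24 h, read as complete inhibition of growth. Ciprofloxacin, levofloxacin and moxifloxacin run alongside as reference agents.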

[2] = system: Enterococcus faecium; experiment: Antibacterial activity against Enterococcus faecium 14-1 after 18 to 24 hrs; how it was run: as §1
[3] = system: Staphylococcus aureus; experiment: Antibacterial activity against methicillin-sensitive Staphylococcus aureus 14-2 after 18 to 24 hrs; how it was run: as §1
[4] = system: Enterococcus faecalis; experiment: Antibacterial activity against Enterococcus faecalis 14-2 after 18 to 24 hrs; how it was run: as §1
[5] = system: Escherichia coli; experiment: Antibacterial activity against Escherichia coli ATCC 25922 after 18 to 24 hrs; how it was run: as §1
[6] = system: Klebsiella pneumoniae; experiment: Antibacterial activity against ESBL-positive Klebsiella pneumoniae 14-17 after 18 to 24 hrs; how it was run: as §1
[7] = system: Mycobacterium tuberculosis; experiment: Antimycobacterial activity against Mycobacterium tuberculosis H37Rv ATCC 27294 by alamar blue assay
How it was run: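 Microplate Alamar Blue Assay; MIC is the lowest concentration giving ≥90% reduction in fluorescence relative to the mean of replicate bacterium-only controls. MDR strain 6133 is resistant to isoniazid and rifampicin.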

[8] = system: Staphylococcus aureus; experiment: Antibacterial activity against methicillin-resistant Staphylococcus aureus 14-4 after 18 to 24 hrs
[9] = system: Escherichia coli; experiment: Antibacterial activity against Escherichia coli 14-1 after 18 to 24 hrs; how it was run: as §1
[10] = system: Enterococcus faecium; experiment: Antibacterial activity against Enterococcus faecium 14-6 after 18 to 24 hrs; how it was run: as §1
[11] = system: Pseudomonas aeruginosa; experiment: Antibacterial activity against Pseudomonas aeruginosa ATCC 27853 after 18 to 24 hrs; how it was run: as §1
[12] = system: Escherichia coli; experiment: Antibacterial activity against Escherichia coli 14-2 after 18 to 24 hrs; how it was run: as §1
[13] = system: Enterococcus faecium; experiment: Antibacterial activity against Enterococcus faecium 14-2 after 18 to 24 hrs; how it was run: as §1
[14] = system: Klebsiella pneumoniae; experiment: Antibacterial activity against Klebsiella pneumoniae 14-2 after 18 to 24 hrs; how it was run: as §1
[15] = system: Klebsiella pneumoniae; experiment: Antibacterial activity against ESBL-positive Klebsiella pneumoniae 14-18 after 18 to 24 hrs; how it was run: as §1
[16] = system: Enterococcus faecalis; experiment: Antibacterial activity against Enterococcus faecalis 14-1 after 18 to 24 hrs; how it was run: as §1
[17] = system: Staphylococcus aureus; experiment: Antibacterial activity against methicillin-sensitive Staphylococcus aureus 14-3 after 18 to 24 hrs; how it was run: as §1
[18] = system: Pseudomonas aeruginosa; experiment: Antibacterial activity against Pseudomonas aeruginosa 14-9 after 18 to 24 hrs; how it was run: as §1
[19] = system: Staphylococcus aureus; experiment: Antibacterial activity against methicillin-resistant Staphylococcus aureus 14-5 after 18 to 24 hrs
[20] = system: Klebsiella pneumoniae; experiment: Antibacterial activity against Klebsiella pneumoniae 14-4 after 18 to 24 hrs; how it was run: as §1
[21] = system: Enterococcus faecium; experiment: Antibacterial activity against Enterococcus faecium 14-5 after 18 to 24 hrs; how it was run: as §1
[22] = system: Klebsiella pneumoniae; experiment: Antibacterial activity against ESBL-positive Klebsiella pneumoniae 14-19 after 18 to 24 hrs; how it was run: as §1
[23] = system: Escherichia coli; experiment: Antibacterial activity against ESBL-positive Escherichia coli 14-1 after 18 to 24 hrs; how it was run: as §1
[24] = system: Staphylococcus epidermidis; experiment: Antibacterial activity against methicillin-resistant Staphylococcus epidermidis 14-21 after 18 to 24 hrs
[25] = system: Klebsiella pneumoniae; experiment: Antibacterial activity against Klebsiella pneumoniae 14-1 after 18 to 24 hrs; how it was run: as §1
[26] = system: Staphylococcus epidermidis; experiment: Antibacterial activity against methicillin-sensitive Staphylococcus epidermidis 14-2 after 18 to 24 hrs; how it was run: as §1
[27] = system: Staphylococcus aureus; experiment: Antibacterial activity against methicillin-sensitive Staphylococcus aureus 14-4 after 18 to 24 hrs; how it was run: as §1
[28] = system: Staphylococcus aureus; experiment: Antibacterial activity against Staphylococcus aureus CMCC 26003 after 18 to 24 hrs; how it was run: as §1
[29] = system: Escherichia coli; experiment: Antibacterial activity against ESBL-positive Escherichia coli 14-2 after 18 to 24 hrs; how it was run: as §1
[30] = system: Klebsiella pneumoniae; experiment: Antibacterial activity against Klebsiella pneumoniae 14-3 after 18 to 24 hrs; how it was run: as §1
[31] = system: Pseudomonas aeruginosa; experiment: Antibacterial activity against Pseudomonas aeruginosa 14-14 after 18 to 24 hrs; how it was run: as §1
[32] = system: Staphylococcus epidermidis; experiment: Antibacterial activity against methicillin-resistant Staphylococcus epidermidis 14-39 after 18 to 24 hrs
[33] = system: Streptococcus pneumoniae; experiment: Antibacterial activity against Streptococcus pneumoniae ATCC 19615 after 18 to 24 hrs; how it was run: as §1
[34] = system: Pseudomonas aeruginosa; experiment: Antibacterial activity against Pseudomonas aeruginosa 14-19 after 18 to 24 hrs; how it was run: as §1
[35] = system: Staphylococcus epidermidis; experiment: Antibacterial activity against methicillin-resistant Staphylococcus epidermidis 14-37 after 18 to 24 hrs
[36] = system: Pseudomonas aeruginosa; experiment: Antibacterial activity against Pseudomonas aeruginosa 14-16 after 18 to 24 hrs; how it was run: as §1
[37] = system: Pseudomonas aeruginosa; experiment: Antibacterial activity against Pseudomonas aeruginosa 14-15 after 18 to 24 hrs; how it was run: as §1
[38] = system: Staphylococcus epidermidis; experiment: Antibacterial activity against methicillin-resistant Staphylococcus epidermidis 14-22 after 18 to 24 hrs

Row | SMILES | MIC [1] | MIC [2] | MIC [3] | MIC [4] | MIC [5] | MIC [6] | MIC90 [7] | MIC [8] | MIC [9] | MIC [10] | MIC [11] | MIC [12] | MIC [13] | MIC [14] | MIC [15] | MIC [16] | MIC [17] | MIC [18] | MIC [19] | MIC [20] | also measured
1 | COc1cccc(CO/N=C2\CN(c3nc4c(cc3F)c(=O)c(C(=O)O)cn4[C@@H]3C[C@@H]3F)CC2CN)c1OC (stereo partly specified) | 4 µg/mL (≈ 7.36 µM) | 1 µg/mL (≈ 1.84 µM) | < 0.008 µg/mL | 0.015 µg/mL (≈ 0.0276 µM) | 0.03 µg/mL (≈ 0.0552 µM) | 128 µg/mL (≈ 235 µM) | 0.376 µg/mL (≈ 0.692 µM) | 16 µg/mL (≈ 29.4 µM) | 2 µg/mL (≈ 3.68 µM) | 16 µg/mL (≈ 29.4 µM) | 2 µg/mL (≈ 3.68 µM) | 128 µg/mL (≈ 235 µM) | 1 µg/mL (≈ 1.84 µM) | 128 µg/mL (≈ 235 µM) | 16 µg/mL (≈ 29.4 µM) | 64 µg/mL (≈ 118 µM) | < 0.008 µg/mL | 8 µg/mL (≈ 14.7 µM) | 2 µg/mL (≈ 3.68 µM) | 128 µg/mL (≈ 235 µM) | MIC [21]: 4 µg/mL (≈ 7.36 µM); MIC [22]: 128 µg/mL (≈ 235 µM); MIC [23]: 32 µg/mL (≈ 58.9 µM); MIC [24]: 2 µg/mL (≈ 3.68 µM); MIC [25]: 128 µg/mL (≈ 235 µM); MIC [26]: 32 µg/mL (≈ 58.9 µM); MIC [27]: 0.015 µg/mL (≈ 0.0276 µM); MIC [28]: < 0.008 µg/mL; MIC [29]: 128 µg/mL (≈ 235 µM); MIC [30]: 64 µg/mL (≈ 118 µM); MIC [31]: 16 µg/mL (≈ 29.4 µM); MIC [32]: 16 µg/mL (≈ 29.4 µM); MIC [33]: 0.03 µg/mL (≈ 0.0552 µM); MIC [34]: 16 µg/mL (≈ 29.4 µM); MIC [35]: 16 µg/mL (≈ 29.4 µM); MIC [36]: 16 µg/mL (≈ 29.4 µM); MIC [37]: 16 µg/mL (≈ 29.4 µM); MIC [38]: 1 µg/mL (≈ 1.84 µM)
2 | COc1cc(CO/N=C2\CN(c3nc4c(cc3F)c(=O)c(C(=O)O)cn4[C@@H]3C[C@@H]3F)CC2CN)cc(OC)c1 (stereo partly specified) | 4 µg/mL (≈ 7.36 µM) | 2 µg/mL (≈ 3.68 µM) | < 0.008 µg/mL | 1 µg/mL (≈ 1.84 µM) | 2 µg/mL (≈ 3.68 µM) | 16 µg/mL (≈ 29.4 µM) | 0.375 µg/mL (≈ 0.69 µM) | 16 µg/mL (≈ 29.4 µM) | > 128 µg/mL | 16 µg/mL (≈ 29.4 µM) | 8 µg/mL (≈ 14.7 µM) | > 128 µg/mL | 4 µg/mL (≈ 7.36 µM) | > 128 µg/mL | 16 µg/mL (≈ 29.4 µM) | 16 µg/mL (≈ 29.4 µM) | 0.015 µg/mL (≈ 0.0276 µM) | 32 µg/mL (≈ 58.9 µM) | 8 µg/mL (≈ 14.7 µM) | > 128 µg/mL | MIC [21]: 8 µg/mL (≈ 14.7 µM); MIC [22]: 128 µg/mL (≈ 235 µM); MIC [23]: 4 µg/mL (≈ 7.36 µM); MIC [24]: 4 µg/mL (≈ 7.36 µM); MIC [25]: 128 µg/mL (≈ 235 µM); MIC [26]: 16 µg/mL (≈ 29.4 µM); MIC [27]: 0.015 µg/mL (≈ 0.0276 µM); MIC [28]: < 0.008 µg/mL; MIC [29]: > 128 µg/mL; MIC [30]: 64 µg/mL (≈ 118 µM); MIC [31]: 32 µg/mL (≈ 58.9 µM); MIC [32]: 16 µg/mL (≈ 29.4 µM); MIC [33]: 0.06 µg/mL (≈ 0.11 µM); MIC [34]: 16 µg/mL (≈ 29.4 µM); MIC [35]: 16 µg/mL (≈ 29.4 µM); MIC [36]: 32 µg/mL (≈ 58.9 µM); MIC [37]: 32 µg/mL (≈ 58.9 µM); MIC [38]: 4 µg/mL (≈ 7.36 µM)
